Measurements gathered from unrelated publications.
Protocols differ between the studies behind these lines. In brackets after ≈: the same amount, converted by molar mass.

Structure (SMILES)	tested on	test	system	setting	measurement	value
O=C(Nc1ccccc1F)c1cc2c(=O)n3ccccc3nc2n1Cc1ccccc1	Severe acute respiratory syndrome coronavirus 2	viral replication	Vero	0.1 µM	inhibition	87.2%
CN(CCc1ccc(Cl)c(Cl)c1)CCN1CCCC1	Severe acute respiratory syndrome coronavirus 2	viral replication	Vero C1008		IC50	5.25 µM
CCC(CC)COC(=O)[C@H](C)N[P@](=O)(OC[C@H]1O[C@@](C#N)(c2ccc3c(N)ncnn23)[C@H](O)[C@@H]1O)Oc1ccccc1	Severe acute respiratory syndrome coronavirus 2	viral replication	Vero	0.1 µM	inhibition	64.7%
O=C(O[C@@H]1Cc2c(O)cc(O)cc2O[C@@H]1c1cc(O)c(O)c(O)c1)c1cc(O)c(O)c(O)c1	Severe acute respiratory syndrome coronavirus 2	cytopathic effect	Vero C1008	0.7812 µM	inhibition	0%
[O-][N+]1=C(c2ccc(Cl)cc2)C2=NCCN2c2ccccc21	Clostridioides difficile	microbial growth			MIC90	0.25 µg/mL (≈ 0.84 µM)
CC(C)=CCc1c(O)ccc(C(=O)/C=C/c2ccc(O)cc2)c1O	Severe acute respiratory syndrome coronavirus 2	cytopathic effect	Vero C1008	12.5 µM	inhibition	0%
CC(=O)c1cccc(NC(=O)c2cc3c(=O)n4ccccc4nc3n2C)c1	Severe acute respiratory syndrome coronavirus 2	viral replication	Vero	1 µM	inhibition	93.7%
OC(CCN1CCCCC1)(c1ccccc1)C1CCCCC1 (stereo not drawn)	Severe acute respiratory syndrome coronavirus 2	viral replication	A549-ACE2		IC50	3.16 µM
Cc1ncc([N+](=O)[O-])n1CCO	Fusobacterium nucleatum	microbial growth			MIC50	≤ 0.06 µg/mL
O=C(/C=C/c1ccc(O)c(O)c1/C=C/c1ccc(O)c(O)c1)O[C@H](Cc1ccc(O)c(O)c1)C(=O)O	Severe acute respiratory syndrome coronavirus 2	cytopathic effect, inhibitor	Vero C1008	12.5 µM	inhibition	0%
OCCN1CCN(CCCN2c3ccccc3C=Cc3ccccc32)CC1	Severe acute respiratory syndrome coronavirus 2	viral replication, inhibitor	A549-ACE2		IC50	2.51 µM
CC(C)OC(=O)[C@H](C)N[P@](=O)(CO[C@H](C)Cn1cnc2c(N)ncnc21)Oc1ccccc1	Hepatitis B virus	viral replication	HepG2.2.15	14 days	IC50	0.05 µM
CN(Cc1cc(Br)cc(Br)c1N)C1CCCCC1	Severe acute respiratory syndrome coronavirus 2	viral replication, inhibitor	A549-ACE2		IC50	1.32 µM
Cc1cc(NC(=O)c2cc3c(=O)n4cccc(C)c4nc3n2C)ccc1Br	Severe acute respiratory syndrome coronavirus 2	viral replication	Vero	1 nM	inhibition	5.51%
CC(C)(C)[C@]1(O)CCN2C[C@H]3c4ccccc4CCc4cccc(c43)[C@@H]2C1	Severe acute respiratory syndrome coronavirus 2	viral replication, inhibitor	A549-ACE2		IC50	9.12 µM
COc1ccc(C[C@@H]2c3cc(Oc4cc(C[C@@H]5c6cc(O)c(OC)cc6CCN5C)ccc4O)c(OC)cc3CCN2C)cc1	Severe acute respiratory syndrome coronavirus 2	cytopathic effect	Vero C1008	0.7812 µM	inhibition	0%
Cc1ccc(NC(=O)c2cc3c(=O)n4cccc(C)c4nc3n2C)cc1Cl	Severe acute respiratory syndrome coronavirus 2	viral replication	Vero	10 µM	inhibition	94.8%
COc1c2c(cc3c1OCO3)[C@]13C=C[C@H](OC)C[C@@H]1[N@](C2)C[C@H]3OC(=O)c1ccc2ccccc2c1	PANC-1	cell growth or viability, WST-1			IC50	> 10 µM
CN(C)CCCC1(c2ccc(F)cc2)OCc2cc(C#N)ccc21 (stereo not drawn)	Severe acute respiratory syndrome coronavirus 2	viral replication, inhibitor	A549-ACE2		IC50	3.31 µM
N#C[C@]1(CO)O[C@@H](n2cnc3c(N)ncnc32)C[C@@H]1O	Hepatitis B virus	viral replication, qPCR	HepG2.2.15	14 days	IC50	0.066 µM
CN1CCN(C2=Nc3ccccc3Oc3ccc(Cl)cc32)CC1	Severe acute respiratory syndrome coronavirus 2	viral replication, inhibitor	A549-ACE2		IC50	5.75 µM
O=[N+]([O-])c1ccc(C2=[N+]([O-])c3ccccc3N3CCN=C23)cc1	Fusobacterium nucleatum	microbial growth			MIC50	≤ 0.06 µg/mL
C=CCNC1=C2C[C@@H](C)C[C@H](OC)[C@H](O)[C@@H](C)/C=C(\C)[C@H](OC(N)=O)[C@@H](OC)/C=C\C=C(/C)C(=O)NC(=C(c3ccccc3)C1=O)C2=O	ARPE-19	cell growth or viability, MTT			IC50	> 20 µM
CCc1ccc(NC(=O)c2cc3c(=O)n4ccccc4nc3n2C)cc1	Severe acute respiratory syndrome coronavirus 2	viral replication	Vero	10 nM	inhibition	6.1%
CCN(CC)CCO[C@H]1CC[C@@]2(C)C(=CC[C@@H]3[C@@H]2CC[C@]2(C)C(=O)CC[C@@H]32)C1	Severe acute respiratory syndrome coronavirus 2	viral replication, inhibitor	A549-ACE2		IC50	0.132 µM
C=C[C@@](C)(/C=C/c1ccc(O)cc1)CCC=C(C)C	Severe acute respiratory syndrome coronavirus 2	cytopathic effect, inhibitor	Vero C1008	12.5 µM	inhibition	0%
Cc1cccn2c(=O)c3cc(C(=O)Nc4ccc(N(C)C)cc4)n(C)c3nc12	Severe acute respiratory syndrome coronavirus 2	viral replication	Vero	1 µM	inhibition	80%
